Consider two substances from PMC3259211 (Journal of Controlled Release, 2011).

Broadly, the IC50 is the concentration needed to halve the response being measured.

In one assay the test system is white blood cells (WBCs). Briefly: Mobilization of white blood cells to peripheral blood. Format: in vivo, mice. The following applies: 50 µg per mouse s.c., 2 h; in words. Summed up:
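Normal mice received 50 µg test peptide s.c. in 200 µL; untreated mice were controls. Heart blood was taken under anaesthesia at 30 min, 1 h and 2 h. 100 µL blood was RBC-lysed, blocked 10 min on ice with 2% rat and 2% mouse serum, and stained for CD45.2, CD3, B220, CD11b, Gr-1 and F4/80. Cells were counted by flow cytometry with counting beads, WBCs gated as CD45.2⁺. Groups had ≥3 mice; two experiments.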

The next assay concerns progenitor cells. Kind of assay: Mouse progenitor colony assay. The following applies: 50 µg, post injection; in words. Format: in vivo, mice. Summed up:
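Mice were injected s.c. with 50 µg peptide; untreated mice were controls. 150 µL blood per mouse was plated in 3 mL MethoCult GF. Colonies were counted by inverted microscope 14 days after plating. Each group had ≥3 mice, assayed in duplicate per mouse.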

Another assay has as its target CXCR4 (Homo sapiens, UniProt P61073). The conditions noted are these: read-out: IC50 (binding to CXCR4); reported for T140; ref [26]; cited from earlier work.
For a further assay, the system named is stem cells. The following applies: mice; ref [12]; cited from earlier work.
Assay [1] has as its system Jurkat cells (CXCL12-induced migration). The conditions noted are these: Jurkat T-cells; ref [30]; cited from earlier work.

Sequence of CXCR4 (P61073 whole entry): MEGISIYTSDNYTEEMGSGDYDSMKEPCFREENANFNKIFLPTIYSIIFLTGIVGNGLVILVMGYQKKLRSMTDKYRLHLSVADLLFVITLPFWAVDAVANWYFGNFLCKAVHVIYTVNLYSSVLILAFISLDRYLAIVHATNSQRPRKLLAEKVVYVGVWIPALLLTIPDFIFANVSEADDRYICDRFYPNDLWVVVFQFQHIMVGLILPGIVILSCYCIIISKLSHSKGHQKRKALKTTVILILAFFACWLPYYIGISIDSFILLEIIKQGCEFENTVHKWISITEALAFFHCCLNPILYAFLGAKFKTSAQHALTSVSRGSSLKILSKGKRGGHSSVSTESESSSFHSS

As to 4-F-benzoyl-TN14003 [T140], in the assay on white blood cells (WBCs), the “time course of WBC numbers in the blood” value is recorded as “remained relatively stable after 2 h”. Also, in the assay with progenitor cells, the “time course of progenitors in the blood” value is “increased steadily and remained substantially elevated between 2 and 4 h post injection”. Moreover, the IC50 at CXCR4 was 2.5 nM. For the same substance, in the assay on stem cells, the “in vivo mobilization of stem cells from the bone marrow” value is on record as “induces in vivo mobilization of stem cells from the bone marrow, which is additive in effect with G-CSF treatment”.
Regarding “CXCL12: natural human ligand of CXCR4, chemokine CXCL12/SDF-1”, the “lowest concentration that induces maximal migration” value in assay [1] was 100 ng/mL.
